Reference: ChEMBL document CHEMBL1136357, “2-arylaminothiazoles as high-affinity corticotropin-releasing factor 1 receptor (CRF1R) antagonists: synthesis, binding studies and behavioral efficacy” (Bioorg Med Chem Lett, 2003)

How the values were obtained:
[1] = target: T1, Corticotropin-releasing factor receptor 1 (Homo sapiens, UniProt P34998); test: Binding affinity by displacement of [125I]Tyr-o-CRF from human corticotropin releasing factor receptor 1 expressed in IMR-32 human neuroblastoma cell.
T1 sequence (P34998 whole entry): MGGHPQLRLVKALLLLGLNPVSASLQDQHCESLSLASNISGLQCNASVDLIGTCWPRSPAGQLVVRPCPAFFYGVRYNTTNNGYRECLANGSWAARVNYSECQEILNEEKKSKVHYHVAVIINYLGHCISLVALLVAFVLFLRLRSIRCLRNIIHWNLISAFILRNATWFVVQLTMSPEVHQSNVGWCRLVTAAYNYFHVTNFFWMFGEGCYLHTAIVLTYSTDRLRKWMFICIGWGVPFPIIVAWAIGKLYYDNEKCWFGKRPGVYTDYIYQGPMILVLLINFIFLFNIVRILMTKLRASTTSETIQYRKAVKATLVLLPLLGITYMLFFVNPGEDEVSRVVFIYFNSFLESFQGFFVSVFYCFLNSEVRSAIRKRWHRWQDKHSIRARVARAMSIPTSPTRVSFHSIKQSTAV

[2] = Plasma clearance in rat after peroral administration at 10 mg/kg concentration; assay type: ADME, organism-based
In short: (§1)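 Rats were given the HCl salt at 10 mg/kg orally, and at 5 mg/kg intravenously in the same study. […] Half-life, clearance, volume of distribution and oral bioavailability (F) were derived from the same study.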

[3] = Half-life in rat after peroral administration at 10 mg/kg concentration; assay type: ADME, organism-based; details: in vivo; in short: as §1
[4] = Oral bioavailability in rat after peroral administration at 10 mg/kg; assay type: ADME, organism-based; details: in vivo; in short: as §1
[5] = Oral bioavailability in rat after […]; assay type: ADME, organism-based; details: in vivo
[6] = Ratio in brain to that of rat plasma for 2 hr after peroral administration at 10 mg/kg; assay type: ADME, organism-based; design: dose 10 mg/kg, route oral; details: po, read-out: B/P; in short: as §1
[7] = Ratio in brain to that of rat plasma for 2 hr after […]; assay type: ADME, organism-based; design: route oral; details: po, read-out: B/P
[8] = tested on: Rattus norvegicus; test: Area under curve in rat plasma for 0-4 hr after peroral administration at 10 mg/kg; assay type: ADME, organism-based; design: time < 4 hr, dose 10 mg/kg, route oral; details: in vivo, po; in short: as §1
[9] = tested on: IMR-32; test: Compound was tested for its ability to inhibit CRF stimulatedcAMP production in IMR-32 cells.; assay type: functional, Homo sapiens
[10] = tested on: Rattus norvegicus; test: Volume distribution in rat after peroral administration at 10 mg/kg; assay type: ADME, organism-based; design: dose 10 mg/kg, route oral; details: in vivo, po; in short: as §1
[11] = tested on: Rattus norvegicus; test: Volume distribution in rat after intravenous administration at 5 mg/kg; details: in vivo
[12] = Half-life in rat after intravenous administration at 5 mg/kg concentration; details: in vivo
[13] = Plasma clearance in rat after intravenous administration at 5 mg/kg concentration
[14] = tested on: Rattus norvegicus; test: Area under curve in rat plasma for 0-4 hr after peroral administration at 10 mg/kg; details: in vivo, po

SMILES	Ki [1] [nM]	also measured
CCCN(CC1CC1)C(=O)c1sc(Nc2c(Cl)cc(Cl)cc2Cl)nc1C	360	
CCCN(CC1CC1)c1nc(C)nc(Nc2c(Cl)cc(Cl)cc2Cl)c1Cl	20	
COCCN(CCOC)C(=O)c1sc(Nc2c(Cl)cc(Cl)cc2Cl)nc1C	51000	
CCCN(CC1CC1)C(=O)c1sc(Nc2c(Cl)cc(Cl)cc2Cl)nc1C(F)(F)F	31000	
CCCN(Cc1sc(Nc2c(C)cc(Cl)cc2Cl)nc1C(F)(F)F)CC1CC1	16	
CCCN(Cc1sc(N(CC)c2ccc(C(C)C)cc2Br)nc1C(F)(F)F)CC1CC1	56	
CCCN(Cc1sc(Nc2ccc(C(C)C)cc2Br)nc1C(F)(F)F)CC1CC1	2900	
CCCN(Cc1sc(Nc2c(CC)cccc2CC)nc1C(F)(F)F)CC1CC1	> 40000	
CCCN(Cc1sc(Nc2c(Cl)cc(Cl)cc2Cl)nc1C(F)(F)F)CC1CC1		CL/F [2]: 16 mL/min/kg; half-life [3]: 7.6 h; bioavailability [4]: 9%; bioavailability [5]: 9%; Kp at 2 h [6]: 2; Kp at 2 h [7]: 2; AUC [8]: 1730 ng·h/mL; Inhibition [9]: 90%; Vd [10]: 1.1 L/kg; Vd [11]: 1.1 L/kg; half-life [12]: 7.6 h; clearance [13]: 16 mL/min/kg; AUC [14]: 1730 ng·h/mL
CCCN(Cc1sc(Nc2ccc(OC)cc2OC)nc1C(F)(F)F)CC1CC1	5100	
CCCN(Cc1sc(Nc2c(C)cc(Cl)cc2C)nc1C(F)(F)F)CC1CC1	73	
CCCN(Cc1sc(Nc2c(Br)cc(C)cc2Br)nc1C(F)(F)F)CC1CC1	28	
CCCN(Cc1sc(Nc2c(C)cc(C)cc2C)nc1C(F)(F)F)CC1CC1	60	
CCCN(Cc1sc(N(C)c2c(C)cc(C)cc2Cl)nc1C(F)(F)F)CC1CC1	100	
CCCN(Cc1sc(Nc2c(C)cc(C)cc2Br)nc1C(F)(F)F)CC1CC1	21	
CCCN(Cc1sc(N(CC)c2c(C)cc(C)cc2Cl)nc1C(F)(F)F)CC1CC1	67	
CCCN(Cc1sc(Nc2c(Cl)cc(C(F)(F)F)cc2Cl)nc1C(F)(F)F)CC1CC1	28	
CCCN(CCC)C(=O)c1sc(Nc2c(Cl)cc(Cl)cc2Cl)nc1C	820	
CCCN(CC1CC1)C(=O)c1sc(Nc2c(Cl)cc(Cl)cc2Cl)nc1CC	11000	
CCCN(Cc1sc(Nc2c(C)cc(C)cc2Cl)nc1C(F)(F)F)CC1CC1	23	
CCN(CCOC)C(=O)c1sc(Nc2c(Cl)cc(Cl)cc2Cl)nc1C	16000	
CCN(CC)C(=O)c1sc(Nc2c(Cl)cc(Cl)cc2Cl)nc1C	5000	
CCCN(Cc1sc(Nc2c(Br)cc(Br)cc2Br)nc1C(F)(F)F)CC1CC1	7.8	
